From ChEMBL document CHEMBL1135734, “Side-chain lactam-bridge conformational constraints differentiate the activities of salmon and human calcitonins and reveal a new design concept for potent calcitonin analogues” (J Med Chem, 2002)
Positions of bridges follow the written chain, without caps; N, C: chain ends. Non-standard residues stand in square brackets, D forms with d. Residues, ends and D or L forms follow the SMILES beside them. Nle = CCCC[C@H](N)C(=O)O; Orn = NCCC[C@H](N)C(=O)O

Legend:
Calcitonin receptor [1] = target: T1, Calcitonin receptor (Homo sapiens, UniProt P30988); experiment: Inhibition of [125I]-salmon calcitonin (sCT) binding to human calcitonin receptor I1 expressed in HEK293 cells; format: cell-based
T1 sequence (P30988 whole entry): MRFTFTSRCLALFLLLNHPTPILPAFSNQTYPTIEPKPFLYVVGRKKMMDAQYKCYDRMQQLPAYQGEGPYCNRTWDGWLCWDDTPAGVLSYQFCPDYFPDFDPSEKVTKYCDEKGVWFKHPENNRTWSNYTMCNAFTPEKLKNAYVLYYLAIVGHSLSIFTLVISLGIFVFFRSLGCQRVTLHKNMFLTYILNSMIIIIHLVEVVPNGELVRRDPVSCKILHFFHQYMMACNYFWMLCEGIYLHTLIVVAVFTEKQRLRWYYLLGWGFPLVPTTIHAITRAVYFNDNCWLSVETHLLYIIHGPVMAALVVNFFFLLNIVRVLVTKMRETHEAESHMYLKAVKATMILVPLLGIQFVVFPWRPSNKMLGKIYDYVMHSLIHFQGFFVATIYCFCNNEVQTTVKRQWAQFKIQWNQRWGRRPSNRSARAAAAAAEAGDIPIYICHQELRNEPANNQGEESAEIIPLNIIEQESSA

Calcitonin receptor [2] = target: T2, Calcitonin receptor (Rattus norvegicus, UniProt P32214); experiment: Displacement of [125I]-salmon calcitonin (sCT) from calcitonin receptor of rat brain
T2 sequence (P32214 whole entry): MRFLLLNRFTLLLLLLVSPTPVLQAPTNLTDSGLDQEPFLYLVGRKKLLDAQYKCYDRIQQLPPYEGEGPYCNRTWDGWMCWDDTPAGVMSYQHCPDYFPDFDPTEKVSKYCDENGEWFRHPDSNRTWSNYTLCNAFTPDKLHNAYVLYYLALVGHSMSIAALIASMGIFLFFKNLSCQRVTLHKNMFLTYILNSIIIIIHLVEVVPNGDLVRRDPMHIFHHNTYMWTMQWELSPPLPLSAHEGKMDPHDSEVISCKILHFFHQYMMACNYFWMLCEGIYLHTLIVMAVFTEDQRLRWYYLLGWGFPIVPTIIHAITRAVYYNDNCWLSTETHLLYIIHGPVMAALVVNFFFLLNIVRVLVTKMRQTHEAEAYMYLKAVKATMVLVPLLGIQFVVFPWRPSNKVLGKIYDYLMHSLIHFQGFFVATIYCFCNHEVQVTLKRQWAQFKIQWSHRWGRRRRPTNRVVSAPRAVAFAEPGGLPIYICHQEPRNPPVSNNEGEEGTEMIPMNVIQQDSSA
Procedure, shortened: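 Male Sprague–Dawley rat (250–350 g) brain membranes (~0.63 mg protein/tube) were shaken on ice for 30 min with 10 pM final [125I-Tyr22]sCT and competitor in 50 mM Tris-HCl pH 7.4 with 34 μM bacitracin. Tubes were centrifuged and the pellets washed, SDS-solubilized and scintillation counted. Nonspecific binding was taken with 1 μM sCT. IC50 came from probit analysis, and relative affinity set sCT = 100%.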

| Ki (Calcitonin receptor [1]; hek293) [nM] | IC50 (Calcitonin receptor [2]) [nM] | Compound | Ki (Calcitonin receptor [1]) [nM] |
| --- | --- | --- | --- |
| 400 | > 5000 | CC[C@H](C)[C@H](NC(=O)[C@H](C)NC(=O)[C@@H](NC(=O)[C@H](CCC(N)=O)NC(=O)[C@@H]1CCCN1C(=O)[C@H](Cc1ccccc1)NC(=O)[C@@H](NC(=O)[C@H](Cc1c[nH]cn1)NC(=O)[C@@H]1CCCN1C(=O)[C@H](CCCCN)NC(=O)[C@H](CC(N)=O)NC(=O)[C@H](Cc1ccccc1)NC(=O)[C@H](CC(=O)O)NC(=O)[C@H](CCC(N)=O)NC(=O)[C@@H](NC(=O)[C@H](Cc1ccc(O)cc1)NC(=O)[C@@H](NC(=O)CNC(=O)[C@H](CC(C)C)NC(=O)[C@H](CCSC)NC(=O)[C@@H]1CSSC[C@H](N)C(=O)NCC(=O)N[C@@H](CC(N)=O)C(=O)N[C@@H](CC(C)C)C(=O)N[C@@H](CO)C(=O)N[C@@H]([C@@H](C)O)C(=O)N1)[C@@H](C)O)[C@@H](C)O)[C@@H](C)O)[C@@H](C)O)C(=O)NCC(=O)N[C@H](C(=O)NCC(=O)N[C@@H](C)C(=O)N1CCC[C@H]1C(N)=O)C(C)C (H-CGNLSTCMLGTYTQDFNKPHTFPQTAIGVGAP-NH2; disulfide 1-7) |  |
|  | 173 | CC[C@H](C)[C@H](NC(=O)[C@H](C)NC(=O)[C@@H](NC(=O)[C@H](CCC(N)=O)NC(=O)[C@@H]1CCCN1C(=O)[C@H](Cc1ccccc1)NC(=O)[C@@H]1CCCNC(=O)C[C@H](NC(=O)[C@H](Cc2ccccc2)NC(=O)[C@H](CC(=O)O)NC(=O)[C@H](CCC(N)=O)NC(=O)[C@@H](NC(=O)[C@H](Cc2ccc(O)cc2)NC(=O)[C@@H](NC(=O)CNC(=O)[C@H](CC(C)C)NC(=O)[C@H](CCSC)NC(=O)[C@H](CS)NC(=O)[C@@H](NC(=O)[C@H](CO)NC(=O)[C@H](CC(C)C)NC(=O)[C@H](CC(N)=O)NC(=O)CNC(=O)[C@@H](N)CS)[C@@H](C)O)[C@@H](C)O)[C@@H](C)O)C(=O)N[C@@H](CCCCN)C(=O)N[C@@H](Cc2ccccc2)C(=O)N[C@@H](Cc2c[nH]cn2)C(=O)N1)[C@@H](C)O)C(=O)NCC(=O)N[C@H](C(=O)NCC(=O)N[C@@H](C)C(=O)N1CCC[C@H]1C(N)=O)C(C)C (H-CGNLSTCMLGTYTQDFDKFH[Orn]FPQTAIGVGAP-NH2; lactam 17-21) |  |
| 2570 | > 5000 | CC[C@H](C)[C@H](NC(=O)[C@H](C)NC(=O)[C@@H](NC(=O)[C@H](CCC(N)=O)NC(=O)[C@@H]1CCCN1C(=O)[C@H](Cc1ccccc1)NC(=O)[C@@H](NC(=O)[C@H](Cc1c[nH]cn1)NC(=O)[C@H](CCCCN)NC(=O)[C@@H]1CCCN1C(=O)[C@H](CC(N)=O)NC(=O)[C@H](Cc1ccccc1)NC(=O)[C@H](CC(=O)O)NC(=O)[C@H](CCC(N)=O)NC(=O)[C@@H](NC(=O)[C@H](Cc1ccc(O)cc1)NC(=O)[C@@H](NC(=O)CNC(=O)[C@H](CC(C)C)NC(=O)[C@H](CCSC)NC(=O)[C@@H]1CSSC[C@H](N)C(=O)NCC(=O)N[C@@H](CC(N)=O)C(=O)N[C@@H](CC(C)C)C(=O)N[C@@H](CO)C(=O)N[C@@H]([C@@H](C)O)C(=O)N1)[C@@H](C)O)[C@@H](C)O)[C@@H](C)O)[C@@H](C)O)C(=O)NCC(=O)N[C@H](C(=O)NCC(=O)N[C@@H](C)C(=O)N1CCC[C@H]1C(N)=O)C(C)C (H-CGNLSTCMLGTYTQDFNPKHTFPQTAIGVGAP-NH2; disulfide 1-7) |  |
| 0.56 | 5.39 | CCCC[C@H](NC(=O)[C@H](CS)NC(=O)[C@@H](NC(=O)[C@H](CO)NC(=O)[C@H](CC(C)C)NC(=O)[C@H](CC(N)=O)NC(=O)CNC(=O)[C@@H](N)CS)[C@@H](C)O)C(=O)N[C@@H](CC(C)C)C(=O)NCC(=O)N[C@H](C(=O)N[C@@H](Cc1ccccc1)C(=O)N[C@H](C(=O)N[C@@H](CCC(N)=O)C(=O)N[C@@H](CC(=O)O)C(=O)N[C@@H](Cc1ccccc1)C(=O)N[C@H]1CC(=O)NCCC[C@@H](C(=O)N[C@@H](Cc2ccc(O)cc2)C(=O)N2CCC[C@H]2C(=O)N[C@@H](CCC(N)=O)C(=O)N[C@H](C(=O)N[C@@H](C)C(=O)N[C@H](C(=O)NCC(=O)N[C@H](C(=O)NCC(=O)N[C@@H](C)C(=O)N2CCC[C@H]2C(N)=O)C(C)C)[C@@H](C)CC)[C@@H](C)O)NC(=O)[C@H](Cc2c[nH]cn2)NC(=O)[C@H](Cc2ccccc2)NC(=O)[C@H](CCCCN)NC1=O)[C@@H](C)O)[C@@H](C)O (H-CGNLSTC[Nle]LGTFTQDFDKFH[Orn]YPQTAIGVGAP-NH2; lactam 17-21) |  |
| 0.069 | 0.249 | CC(C)C[C@H](NC(=O)[C@H](CCCCN)NC(=O)CNC(=O)[C@H](CC(C)C)NC(=O)[C@@H](NC(=O)[C@H](CS)NC(=O)[C@@H](NC(=O)[C@H](CO)NC(=O)[C@H](CC(C)C)NC(=O)[C@H](CC(N)=O)NC(=O)[C@H](CO)NC(=O)[C@@H](N)CS)[C@@H](C)O)C(C)C)C(=O)N[C@@H](CO)C(=O)N[C@@H](CCC(N)=O)C(=O)N[C@@H](CCC(=O)O)C(=O)N[C@@H](CC(C)C)C(=O)N[C@H]1CC(=O)NCCC[C@@H](C(=O)N[C@@H](Cc2ccc(O)cc2)C(=O)N2CCC[C@H]2C(=O)N[C@@H](CCCN=C(N)N)C(=O)N[C@H](C(=O)N[C@@H](CC(N)=O)C(=O)N[C@H](C(=O)NCC(=O)N[C@@H](CO)C(=O)NCC(=O)N[C@H](C(=O)N2CCC[C@H]2C(N)=O)[C@@H](C)O)[C@@H](C)O)[C@@H](C)O)NC(=O)[C@H](Cc2c[nH]cn2)NC(=O)[C@H](CC(C)C)NC(=O)[C@H](CCCCN)NC1=O (H-CSNLSTCVLGKLSQELDKLH[Orn]YPRTNTGSGTP-NH2; lactam 17-21) |  |

| Compound | Ki (Calcitonin receptor [1]; hek293) [nM] | IC50 (Calcitonin receptor [2]) [nM] | Ki (Calcitonin receptor [1]) [nM] |
| --- | --- | --- | --- |
| CC(C)C[C@H](NC(=O)[C@H](CCCCN)NC(=O)CNC(=O)[C@H](CC(C)C)NC(=O)[C@@H](NC(=O)[C@@H]1CSSC[C@H](N)C(=O)N[C@@H](CO)C(=O)N[C@@H](CC(N)=O)C(=O)N[C@@H](CC(C)C)C(=O)N[C@@H](CO)C(=O)N[C@@H]([C@@H](C)O)C(=O)N1)C(C)C)C(=O)N[C@@H](CO)C(=O)N[C@@H](CCC(N)=O)C(=O)N[C@@H](CCC(=O)O)C(=O)N[C@@H](CC(C)C)C(=O)N[C@@H](Cc1c[nH]cn1)C(=O)N[C@@H](CCCCN)C(=O)N[C@@H](CC(C)C)C(=O)N[C@@H](CCC(N)=O)C(=O)N[C@H](C(=O)N[C@@H](Cc1ccc(O)cc1)C(=O)N1CCC[C@H]1C(=O)N[C@@H](CCCNC(=N)N)C(=O)N[C@H](C(=O)N[C@@H](CC(N)=O)C(=O)N[C@H](C(=O)NCC(=O)N[C@@H](CO)C(=O)NCC(=O)N[C@H](C(=O)N1CCC[C@H]1C(N)=O)[C@@H](C)O)[C@@H](C)O)[C@@H](C)O)[C@@H](C)O |  | 0.377 | […] |
| CC(C)C[C@H](NC(=O)[C@H](CCCCN)NC(=O)CNC(=O)[C@H](CC(C)C)NC(=O)[C@@H](NC(=O)[C@H](CS)NC(=O)[C@@H](NC(=O)[C@H](CO)NC(=O)[C@H](CC(C)C)NC(=O)[C@H](CC(N)=O)NC(=O)[C@H](CO)NC(=O)[C@@H](N)CS)[C@@H](C)O)C(C)C)C(=O)N[C@@H](CO)C(=O)N[C@@H](CCC(N)=O)C(=O)N[C@@H](CCC(=O)O)C(=O)N[C@@H](CC(C)C)C(=O)N[C@H]1CC(=O)NCCCC[C@@H](C(=O)N[C@@H](Cc2ccc(O)cc2)C(=O)N2CCC[C@H]2C(=O)N[C@@H](CCCN=C(N)N)C(=O)N[C@H](C(=O)N[C@@H](CC(N)=O)C(=O)N[C@H](C(=O)NCC(=O)N[C@@H](CO)C(=O)NCC(=O)N[C@H](C(=O)N2CCC[C@H]2C(N)=O)[C@@H](C)O)[C@@H](C)O)[C@@H](C)O)NC(=O)[C@H](Cc2c[nH]cn2)NC(=O)[C@H](CC(C)C)NC(=O)[C@H](CCCCN)NC1=O (H-CSNLSTCVLGKLSQELDKLHKYPRTNTGSGTP-NH2; lactam 17-21) | 0.05 | 0.18 |  |
| CC[C@H](C)[C@H](NC(=O)[C@H](C)NC(=O)[C@@H](NC(=O)[C@H](CCC(N)=O)NC(=O)[C@@H]1CCCN1C(=O)[C@H](Cc1ccccc1)NC(=O)[C@@H](NC(=O)[C@H](Cc1c[nH]cn1)NC(=O)[C@H](Cc1ccccc1)NC(=O)[C@H](CCCCN)NC(=O)[C@H](CC(N)=O)NC(=O)[C@H](Cc1ccccc1)NC(=O)[C@H](CC(=O)O)NC(=O)[C@H](CCC(N)=O)NC(=O)[C@@H](NC(=O)[C@H](Cc1ccc(O)cc1)NC(=O)[C@@H](NC(=O)CNC(=O)[C@H](CC(C)C)NC(=O)[C@H](CCSC)NC(=O)[C@@H]1CSSC[C@H](N)C(=O)NCC(=O)N[C@@H](CC(N)=O)C(=O)N[C@@H](CC(C)C)C(=O)N[C@@H](CO)C(=O)N[C@@H]([C@@H](C)O)C(=O)N1)[C@@H](C)O)[C@@H](C)O)[C@@H](C)O)[C@@H](C)O)C(=O)NCC(=O)N[C@H](C(=O)NCC(=O)N[C@@H](C)C(=O)N1CCC[C@H]1C(N)=O)C(C)C |  | 2450 |  |
